Most compounds without a hit are left out; they make up all but 4.5% or so of the library.
RGS4 pot: potentiators or activators of RGS4; 310,000 tested, 0.92% active; B-score at 10 µM; HEK293 M3R/inducible RGS4, carbachol calcium flux Fluo4; stronger effect = lower value;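 active means B-score of the integrated calcium signal more than 4 SD below the library mean, with starting fluorescence not abnormally high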;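 further: negative B-score means reduced calcium response which marks RGS4 activation or potentiation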
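Assay system: Inducible-RGS4 HEK293 cells carrying M3 receptor | Schedule: Compound preincubation 20 min at room temperature before agonist | Signal: Kinetic calcium fluorescence imaging with Fluo4-AM dye, 2 µM | Read-out basis: B score from integrated fluorescence ratio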
MrgX1 PAM: allosterically activates human MrgX1 receptor signaling; B-score at 10 µM; AID 588675; MrgX1-HEK293, Fluo-4 calcium flux, FDSS; stronger effect = higher value; 310,000 tested, 0.63% active; Q96LB2;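 active means plate-corrected calcium response at least 3 library SD above typical, normal starting fluorescence, not activating the receptor alone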;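 further: compound read alongside a low EC10 to EC30 dose of BAM8-22 agonist; peak minus trough fluorescence over baseline measured at the second addition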
Target sequence (Q96LB2 whole entry, looked up): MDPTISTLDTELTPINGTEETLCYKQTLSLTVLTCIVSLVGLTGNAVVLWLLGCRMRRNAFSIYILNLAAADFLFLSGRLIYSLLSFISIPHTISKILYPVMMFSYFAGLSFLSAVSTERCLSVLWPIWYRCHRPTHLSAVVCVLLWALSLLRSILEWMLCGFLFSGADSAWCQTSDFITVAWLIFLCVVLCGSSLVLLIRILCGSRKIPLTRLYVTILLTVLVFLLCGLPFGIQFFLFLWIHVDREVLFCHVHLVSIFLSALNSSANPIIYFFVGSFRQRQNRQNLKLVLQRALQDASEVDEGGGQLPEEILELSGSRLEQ
RGS4 block: human RGS4 inhibition; P49798; AID 463165; HEK293 M3R/RGS4 inducible, Fluo-4 calcium flux; stronger effect = higher value; triggered by carbachol at its EC20; 310,000 tested, 0.45% active; B-score at 10 µM;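 active means B-score, a plate-corrected calcium signal, over three deviations above library mean, with baseline fluorescence within five deviations of library mean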;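 further: RGS4 expression induced by doxycycline in cells with stable M3 receptor; B-score is computed from the integrated fluorescence ratio over baseline after carbachol; higher B-score means a larger calcium signal and so more RGS4 inhibition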
Target sequence (P49798 whole entry, looked up): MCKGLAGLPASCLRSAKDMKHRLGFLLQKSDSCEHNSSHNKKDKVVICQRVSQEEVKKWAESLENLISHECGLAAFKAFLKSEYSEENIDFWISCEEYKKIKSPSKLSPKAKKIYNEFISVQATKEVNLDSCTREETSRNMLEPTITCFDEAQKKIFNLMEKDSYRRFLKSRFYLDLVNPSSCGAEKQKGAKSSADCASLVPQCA
MrgX1 antag: antagonists of human MrgX1 receptor; Q96LB2; MRGX1-HEK293 calcium flux, Fluo-4, BAM8-22 antagonism; stronger effect = lower value; B-score at 10 µM; 310,000 tested, 1.3% active; AID 588676;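 active means calcium-response B-score plate-corrected more than 3 library SD below zero, starting fluorescence within 5 deviations, no agonist response on first addition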;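 further: peak minus trough fluorescence over baseline after final BAM8-22 challenge near maximal dose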
MrgX1 ag: agonists of human MrgX1 receptor | Q96LB2 | MrgX1-HEK293 cells, Fluo-4 calcium fluorescence, agonist mode; stronger effect = higher value | B-score at 10 µM | 310,000 tested, 0.44% active;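 active means calcium response B-score plate-corrected fluorescence ratio at least 3 library SD, with starting fluorescence B-score inside 5 SD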
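Material: MrgX1-expressing HEK293 cells / Dosing: compound as first of three additions / Incubation: overnight seeding, then 1 h dark dye loading / Signal: Fluo-4 NW calcium fluorescence / Evaluation: B-scored fluorescence response ratio / Benchmarks: positive and negative control wells on each plate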
PHOSPHO1 block: PHOSPHO1 (human) inhibition. AID 1565. inhibition, % at 13.3 µM. 290,000 tested, 1.1% active. recombinant PHOSPHO1, absorbance phosphatase assay. Q8TCT1; in the data active means inhibition above about 60%
RGS4 activ val: RGS4 activation, validation assay. shares compounds with RGS4 pot. HEK293 M3R/RGS4 inducible, carbachol calcium flux Fluo4. inhibition, % at 10 µM. 1,100 tested, 89% active;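 active means inhibition above 3 SD of the buffer control wells, cut at about 41% in these data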;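 further: signal is the integrated peak-minus-minimum Fluo4 fluorescence over baseline ratio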
M3R Ca counter: counter-screen for RGS4 activators: effect in non-induced cells. inhibition, % at 10 µM. HEK293 M3R non-induced RGS4, Fluo4 calcium flux; after carbachol challenge at its EC90. 1,100 tested, 82% active. shares compounds with RGS4 pot. AID 602283;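 active means inhibition exceeding 3 SD of buffer-only control wells, cut at about 26% in these data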;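 further: percent drop in integrated peak-minus-baseline over baseline Fluo4 ratio after carbachol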
Hits are given with their value; n = inactive; x = no result given.

SMILES	RGS4 pot	MrgX1 PAM	RGS4 block	MrgX1 antag	MrgX1 ag	PHOSPHO1 block	RGS4 activ val	M3R Ca counter
Cc1ccccc1Cn1c(C(=O)OC(C)C)cc2c1ccn2C	-8	n	n	n	n	n	90	50
CC1CCN(CCCCOc2ccccc2-c2ccccc2)CC1	-8.4	n	n	n	n	n	72	84
CN(C)CCOC(=O)C1(c2ccccc2)CCCC1	-8.5	n	n	n	n	n	92	91
O=C(Nc1cccc(C(=O)O)c1)/C(=C\c1ccc(F)cc1)NC(=O)c1ccco1	n	n	n	n	n	n	x	x
COc1ccc(C2=NOC(C(=O)N(C)Cc3ccccc3)C2)cc1 (stereo not drawn)	n	n	n	n	n	n	x	x
NNC(=O)c1csc(-c2ncc(C(F)(F)F)cc2Cl)n1	n	n	n	n	n	n	x	x
CC(=O)Nc1ccc(S(=O)(=O)Nc2cc([N+](=O)[O-])ccc2C)cc1	n	n	n	n	n	n	x	x
O=C(NCCc1ccccc1)C(=O)NCC1CCCN1S(=O)(=O)c1ccccc1 (stereo not drawn)	-9.6	n	n	n	n	x	68	26
CNCCCCOc1ccccc1-c1ccccc1	-8.8	n	n	n	n	n	85	84
CCOc1ccc2nc(NC(=O)c3ccoc3C)sc2c1	n	n	n	n	n	n	x	x
COc1ccc(/C=C/C(=O)Nc2ccc(OC)cc2[N+](=O)[O-])cc1	n	n	n	n	n	n	x	x
COc1cccc(-c2csc(N3CCN(C(=S)NCC(C)C)CC3)n2)c1	-7.7	n	n	n	n	n	80	56
CC(N)(C(=O)O)c1cccc(OCc2cccc(Cl)c2)c1 (stereo not drawn)	n	n	n	n	n	n	x	x
COc1ccccc1C(CNc1ncnc2sc(C)c(C)c12)N(C)C (stereo not drawn)	-11	n	n	n	n	n	80	42
CCn1cc(CN2CCC(n3nccc3NC(=O)c3ccc(OC)cc3)CC2)cn1	-7.7	n	n	n	n	n	66	84
Clc1ccc(Nc2ccc(NCc3ccccc3)nn2)cc1	-7.6	n	n	n	n	n	n	n
CCOC(=O)C1=C(C)N2C(=C(C#N)[C@@H]1c1ccc(C(=O)OC)cc1)SC[C@@]2(O)C(C)(C)C	-9.1	n	n	n	n	n	59	n
CN(C)CC1CCCCC1OC(=O)c1ccc(S(=O)(=O)N(C)c2ccccc2)cc1 (stereo not drawn)	n	n	n	n	n	n	x	x
COc1cccc(CN2CCN(Cc3ccon3)CC2CCO)c1 (stereo not drawn)	n	n	n	n	n	n	x	x
Cc1cc(C)c2nc3nc(C)c(C)cc3c(N)c2c1	-9.3	x	n	x	x	n	90	65
COc1ccc(CCNc2nc(N3CCCCC3)nc(N3CCCCC3)n2)cc1OC	-8.4	n	n	n	n	n	76	46
COc1ccc(NC(=O)CCCN2C(=O)C(c3ccccc3)Oc3cccnc32)c(OC)c1 (stereo not drawn)	n	n	n	n	n	n	x	x
CCOC(=O)c1cnc2ccc(OCC)cc2c1N1CCN(c2ccccc2OC)CC1	-9.1	n	n	n	n	n	93	93
COc1ccc(Cl)cc1NC(=O)Cn1c(NCCO)nc2ccccc21	n	n	n	n	n	n	x	x
CSc1nc2ccccc2n1Cc1c(Cl)cccc1Cl	-8.4	n	n	n	n	n	95	86
SMILES	RGS4 pot	MrgX1 PAM	RGS4 block	MrgX1 antag	MrgX1 ag	PHOSPHO1 block	RGS4 activ val	M3R Ca counter
CCOC(=O)N1CCC(NC2CCCCCCC2)CC1	-8.1	n	n	n	n	n	82	n
CCOC(=O)c1oc2ccc(CNC3CCCCC3)c(Cl)c2c1C	-7.8	n	n	n	n	n	94	92
COc1ccc(C(CNC(=O)c2ccccc2SC)N(C)C)cc1 (stereo not drawn)	n	n	n	n	n	n	x	x
CCn1nc(C)c(NS(=O)(=O)c2ccccc2)c1C	n	n	n	n	n	n	x	x
CCN(CC)c1ccc(-c2sc(Nc3ccccc3)n[n+]2-c2ccc(F)cc2)cc1	n	n	n	n	n	n	x	x
COc1ccc(-c2nc3ccccn3c2NCc2ccc3c(c2)OCO3)cc1	-8.6	n	n	n	n	n	60	n
Cc1cc(NC(=O)C(C)SCC(=O)Nc2cc(C(F)(F)F)ccc2N2CCCCC2)no1 (stereo not drawn)	n	n	n	n	n	x	x	x
COc1cccc(CC(=O)OCC(=O)NC(Cc2ccccc2)C(C)=O)c1 (stereo not drawn)	n	n	n	n	n	x	x	x
